This passage reports inhibition, IC50 and Activity results from ChEMBL document CHEMBL1139136, “Synthesis of novel diaryl ethers and their evaluation as antimitotic agents” (Bioorg Med Chem Lett, 2007).

The source made the active and inactive calls. No cut-off for these calls is given here. Bounds are passed on as bounds.

Test [1] addresses T1, Tubulin (Homo sapiens) (UniProt P68371+Q9H4B7+P0DPH7+P68366+Q13509+Q71U36+P04350+Q3ZCM7+P07437+P68363+Q9BQE3+Q6PEY2+Q13885+Q9BVA1+Q9BUF5). In words: Inhibition of tubulin polymerization at 3 ug/ml. The class given is protein-complex assay. The essentials:
(§1)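 Kit-based tubulin assembly assay with compounds dissolved in DMSO. All components go into wells held at 0 °C and a baseline is set at 340 nm. Assembly is read at 0 °C and then at 37 °C. Results are percent inhibition against a vehicle control at each tested concentration.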

The test system of test [2] is HL-60. In words: Antiproliferative activity against human HL60 cells. Format: functional, cell-based. The gist of the method: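 Human myeloid leukemia HL-60 cells; antiproliferative IC50 (µM) by a previously described protocol, each series repeated independently at least two to three times.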
The target in test [3] is T1, Tubulin (Homo sapiens). In words: Inhibition of tubulin polymerization at 10 ug/ml. Format: protein-complex assay. The essentials:
as §1

Test [4] concerns the target T1, Tubulin (Homo sapiens). In words: Inhibition of tubulin polymerization at 1 ug/ml. Format: protein-complex assay. The gist of the method: as §1
The target of test [5] is T1, Tubulin (Homo sapiens). In words: Inhibition of tubulin polymerization at 20 ug/ml. Format: protein-complex assay.

Usually inhibition stands for how much of the control response was suppressed. A lower inhibition goes with little suppression. As a reminder, the IC50 is the concentration needed to halve the response being measured. A low value points to greater potency.

Turning to `COc1ccc(S(=O)(=O)Nc2cccnc2Nc2ccc(O)cc2)cc1` [ABT-751], the inhibition stood at 74.6% in test [1], 96.3% in test [3] and 40% in test [4]. In addition, the IC50 in test [2] was 0.34 µM.

In test [2], `COc1ccc(Oc2ccc(C(=O)NC3CC3)cc2)cc1F` came in with an IC50 of 14.1 µM. In test [3], this molecule gave an inhibition of 8.7%.

Take `COC(=O)c1ccc(Oc2ccc(OC)cc2)c(I)c1`: in test [2], the IC50 is over 20 µM.

As to `CCOC(=O)c1ccc(Oc2ccc(F)c(F)c2)cc1O`, the IC50 in test [2] was over 30 µM.

Turning to `COc1ccc(Oc2ccc(C(=O)NCCc3ccccc3)cc2)cc1F`, the IC50 in test [2] turned out to be 20.6 µM. That is a double-digit micromolar value.

Take `COc1ccc(Oc2ccc(C(=O)N(C)OC)cc2)cc1F`: the IC50 in test [2] is over 30 µM.

In test [2], `CCOC(=O)c1ccc(Oc2ccc(F)c(F)c2)cc1` showed an IC50 of over 30 µM.

In test [2], `CCOC(=O)c1ccc(Oc2ccc(OC)c(F)c2)cc1` returned an IC50 of 3.5 µM. For the same molecule, in test [3], the inhibition stood at 12.5%.

The molecule `CCOC(=O)c1ccc(Oc2ccc(OC)c(OC)c2)cc1` yielded an IC50 in test [2] of over 20 µM.

The molecule `COC(=O)c1cccc(Oc2ccc(N(C)C)cc2)c1` gave an IC50 in test [2] of over 20 µM.

Take `COC(=O)c1ccc(Oc2ccc(OC)cc2)c([N+](=O)[O-])c1`: in test [2], the IC50 was over 20 µM.

In test [2], `COc1ccc(Oc2ccc(C(=O)O)cc2)cc1F` gave a concentration for half-maximal inhibition (IC50) of over 30 µM.

For the molecule `COC(=O)c1cccc(Oc2ccc(OC)cc2)c1`, the IC50 in test [2] is over 20 µM.

Take `COC(=O)c1cccc(Oc2ccc(OC)c(F)c2)c1`: in test [2], the IC50 is over 20 µM.

Take `CCOC(=O)c1ccc(Oc2ccc(Cl)cc2)cc1`: the IC50 in test [2] was over 20 µM.

In test [2], `COC(=O)c1ccc(Oc2ccc(OC)cc2)c(N)c1` came in with a half-maximal inhibitory concentration (IC50) of over 20 µM.

With `COC(=O)c1ccc(Oc2ccc(OC)c(OC)c2)c([N+](=O)[O-])c1`, the IC50 in test [2] is over 20 µM.

Turning to `COc1ccc(Oc2c(OC)cccc2OC)cc1F`, the 50% inhibitory concentration (IC50) in test [2] was over 20 µM.

With `COC(=O)c1cccc(Oc2ccc(C#N)cc2)c1`, the IC50 in test [2] is over 20 µM.

In test [2], `COC(=O)c1ccc(Oc2ccc(OC)c(OC)c2)c(N)c1` registered an IC50 of over 20 µM.

Regarding `CCOC(=O)c1ccc(Oc2ccc(N(C)C)cc2)cc1O`, the IC50 in test [2] was over 30 µM.

For `CCOC(=O)c1ccc(Oc2ccc(OC)c(F)c2)cc1O`, the IC50 in test [2] was over 30 µM.

`CCOC(=O)c1ccc(Oc2ccc(C#N)cc2)cc1`: in test [2], the IC50 is over 20 µM.

With `CCOC(=O)c1ccc(Oc2ccc(N(C)C)cc2)cc1`, the half-maximal inhibitory concentration (IC50) in test [2] was over 20 µM.

In the case of `CCOC(=O)c1ccc(Oc2ccc(OC)c(OC)c2)cc1O`, the inhibition was 13.3% in test [5] and 5.5% in test [3]. The IC50 in test [2] worked out at 1.5 µM.

As for `COC(=O)c1ccc(Oc2ccc(OC)c(OC)c2)c(I)c1`, the concentration for half-maximal inhibition (IC50) in test [2] was 5.62 µM. In test [3], the result was inactive.

Take `COc1cccc(OC)c1Oc1ccc(C#N)cc1`: in test [2], the IC50 was over 20 µM.

On to `COc1cccc(OC)c1Oc1ccc(N(C)C)cc1`, for which, in test [2], the IC50 came out at 11.4 µM. In addition, the inhibition in test [3] was determined as 12.5%.

Molecule `CCOC(=O)c1ccc(Oc2ccc(OC)cc2)cc1O` registered an IC50 in test [2] of over 30 µM.

Molecule `CCOC(=O)c1ccc(Oc2ccc(OC)cc2)cc1` yielded an IC50 in test [2] of over 20 µM.
